In ChEMBL document CHEMBL3217512, “Indole/triazole conjugates are selective inhibitors and inducers of bacterial biofilms” (Medchemcomm, 2013):

Tests used:
[1] = system: Acinetobacter baumannii; assay: Antimicrobial activity against Acinetobacter baumannii 19606 assessed as effect on planktonic growth at PC75 after 2 to 24 hrs by colony count method; set-up: species or system ATCC 19606
[2] = system: Acinetobacter baumannii; assay: Antimicrobial activity against Acinetobacter baumannii 19606 assessed as effect on planktonic growth at PC50 after 2 to 24 hrs by colony count method; set-up: species or system ATCC 19606
[3] = system: Acinetobacter baumannii; assay: Antimicrobial activity against Acinetobacter baumannii 19606 assessed as effect on planktonic growth at PC25 after 2 to 24 hrs by colony count method; set-up: species or system ATCC 19606
[4] = system: Acinetobacter baumannii; assay: Antimicrobial activity against Acinetobacter baumannii 19606 assessed as effect on planktonic growth at PC75 after 2 to 24 hrs; set-up: species or system ATCC 19606
[5] = system: Acinetobacter baumannii; assay: Antimicrobial activity against Acinetobacter baumannii 19606 assessed as effect on planktonic growth at PC50 after 2 to 24 hrs; set-up: species or system ATCC 19606
[6] = system: Acinetobacter baumannii; assay: Antimicrobial activity against Acinetobacter baumannii 19606 assessed as effect on planktonic growth at PC25 after 2 to 24 hrs; set-up: species or system ATCC 19606
[7] = system: Escherichia coli; assay: Antimicrobial activity against Escherichia coli K-12 ER2718 assessed as effect on planktonic growth at PC75 after 2 to 24 hrs by colony count method; format: organism-based; conditions: in vivo
[8] = system: Escherichia coli; assay: Antimicrobial activity against Escherichia coli K-12 ER2718 assessed as effect on planktonic growth at PC50 after 2 to 24 hrs by colony count method; format: organism-based; conditions: in vivo
[9] = system: Escherichia coli; assay: Antimicrobial activity against Escherichia coli K-12 ER2718 assessed as effect on planktonic growth at PC25 after 2 to 24 hrs by colony count method; format: organism-based
[10] = system: Escherichia coli; assay: Antimicrobial activity against Escherichia coli K-12 ER2718 assessed as effect on planktonic growth at PC75 after 2 to 24 hrs; format: organism-based; conditions: in vivo
[11] = system: Escherichia coli; assay: Antimicrobial activity against Escherichia coli K-12 ER2718 assessed as effect on planktonic growth at PC50 after 2 to 24 hrs; format: organism-based
[12] = system: Escherichia coli; assay: Antimicrobial activity against Escherichia coli K-12 ER2718 assessed as effect on planktonic growth at PC25 after 2 to 24 hrs; format: organism-based
[13] = system: Staphylococcus aureus; assay: Antimicrobial activity against methicillin-resistant Staphylococcus aureus BAA 44 assessed as effect on planktonic growth at IC50 after 2 to 24 hrs by colony count method; format: organism-based; conditions: in vivo
[14] = system: Staphylococcus aureus; assay: Antimicrobial activity against Staphylococcus aureus 29213 assessed as effect on planktonic growth at IC50 after 2 to 24 hrs by colony count method; format: organism-based; conditions: in vivo
[15] = system: Acinetobacter baumannii; assay: Antimicrobial activity against Acinetobacter baumannii 19606 assessed as effect on planktonic growth at IC50 after 2 to 24 hrs by colony count method; set-up: species or system ATCC 19606
[16] = system: Escherichia coli; assay: Antimicrobial activity against Escherichia coli K-12 ER2718 assessed as effect on planktonic growth at IC50 after 2 to 24 hrs by colony count method; format: organism-based
[17] = system: Staphylococcus aureus; assay: Antimicrobial activity against methicillin-resistant Staphylococcus aureus BAA 44 assessed as effect on planktonic growth at IC50 after 2 to 24 hrs; format: organism-based; conditions: in vivo
[18] = system: Staphylococcus aureus; assay: Antimicrobial activity against Staphylococcus aureus 29213 assessed as effect on planktonic growth at IC50 after 2 to 24 hrs; format: organism-based; conditions: in vivo
[19] = system: Acinetobacter baumannii; assay: Antimicrobial activity against Acinetobacter baumannii 19606 assessed as effect on planktonic growth at IC50 after 2 to 24 hrs; set-up: species or system ATCC 19606
[20] = system: Escherichia coli; assay: Antimicrobial activity against Escherichia coli K-12 ER2718 assessed as effect on planktonic growth at IC50 after 2 to 24 hrs; format: organism-based
[21] = system: Acinetobacter baumannii; assay: Induction of biofilm formation in Acinetobacter baumannii 19606 at 50 uM after 24 hrs by crystal violet staining-based assay relative to control; format: functional, ATCC 19606 = CIP 70.34 = JCM 6841
How it was run: (§1)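 Static biofilm assay with compounds at 50 μM and crystal violet read-out, relative to an untreated control. Compounds increasing biofilm by less than 50% were called inducers, and by more than 50% strong inducers.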

[22] = system: Escherichia coli; assay: Induction of biofilm formation in Escherichia coli K-12 ER2718 at 50 uM after 24 hrs by crystal violet staining-based assay relative to control; format: functional; how it was run: as §1
[23] = system: Staphylococcus aureus; assay: Inhibition of biofilm formation in methicillin-resistant Staphylococcus aureus BAA 44 at 150 uM after 24 hrs by crystal violet staining-based assay relative to control; format: functional; conditions: BAA 44, 24 h
How it was run: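 Static biofilm development in MRSA, read out by crystal violet staining against an untreated control. Initial screen at 150 μM. Inhibitors then went to dose-response, with IC50 taken as the concentration giving 50% inhibition of biofilm growth. Induction was judged at 50 μM: under 50% induction counted as "inducer", over 50% as "strong inducer".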

[24] = system: Staphylococcus aureus; assay: Inhibition of biofilm formation in Staphylococcus aureus 29213 after 24 hrs by crystal violet staining-based assay; format: functional, organism-based; conditions: Staphylococcus aureus, 29213, 24 h
How it was run: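 Compounds active in the 150 μM screen were taken into dose-response studies under static conditions with a crystal violet read-out. IC50 is the concentration that inhibits 50% of biofilm growth relative to an untreated control.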

[25] = system: Acinetobacter baumannii; assay: Antimicrobial activity against Acinetobacter baumannii 19606 assessed as effect on planktonic growth at 50 uM after 2 to 24 hrs; set-up: species or system ATCC 19606
How it was run: (§2)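 Growth curve analysis of planktonic bacteria with each biofilm inducer at 50 μM, used to assess toxicity.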

[26] = system: Escherichia coli; assay: Antimicrobial activity against Escherichia coli K-12 ER2718 assessed as effect on planktonic growth at 50 uM after 2 to 24 hrs; format: organism-based; how it was run: as §2
[27] = system: Escherichia coli; assay: Induction of biofilm formation in Escherichia coli K-12 ER2718 assessed as concentration required for 50% promotion of biofilm formation after 24 hrs by crystal violet staining-based assay; format: functional
How it was run: (§3)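 For strong inducers of E. coli biofilm, dose-response curves were run in the static crystal violet assay. PC25, PC50 and PC75 are the concentrations promoting biofilm formation by 25%, 50% and 75%.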

[28] = system: Escherichia coli; assay: Induction of biofilm formation in Escherichia coli K-12 ER2718 assessed as concentration required for 25% promotion of biofilm formation after 24 hrs by crystal violet staining-based assay; format: functional; how it was run: as §3
[29] = system: Acinetobacter baumannii; assay: Inhibition of biofilm formation in Acinetobacter baumannii 19606 at 150 uM after 24 hrs by crystal violet staining-based assay relative to control; format: functional; conditions: ATCC 19606 = CIP 70.34 = JCM 6841, 24 h
[30] = system: Escherichia coli; assay: Induction of biofilm formation in Escherichia coli K-12 ER2718 assessed as concentration required for 75% promotion of biofilm formation after 24 hrs by crystal violet staining-based assay; format: functional; how it was run: as §3
[31] = system: Staphylococcus aureus; assay: Inhibition of biofilm formation in Staphylococcus aureus 29213 at 150 uM after 24 hrs by crystal violet staining-based assay relative to control; format: functional; conditions: Staphylococcus aureus, 29213, 24 h
[32] = system: Staphylococcus aureus; assay: Antimicrobial activity against Staphylococcus aureus 29213 assessed as effect on planktonic growth at PC75 after 2 to 24 hrs by colony count method; format: organism-based; conditions: in vivo
[33] = system: Staphylococcus aureus; assay: Antimicrobial activity against Staphylococcus aureus 29213 assessed as effect on planktonic growth at PC50 after 2 to 24 hrs by colony count method; format: organism-based; conditions: in vivo
[34] = system: Staphylococcus aureus; assay: Antimicrobial activity against Staphylococcus aureus 29213 assessed as effect on planktonic growth at PC25 after 2 to 24 hrs by colony count method; format: organism-based; conditions: in vivo
[35] = system: Staphylococcus aureus; assay: Antimicrobial activity against Staphylococcus aureus 29213 assessed as effect on planktonic growth at PC75 after 2 to 24 hrs; format: organism-based; conditions: in vivo
[36] = system: Staphylococcus aureus; assay: Antimicrobial activity against Staphylococcus aureus 29213 assessed as effect on planktonic growth at PC50 after 2 to 24 hrs; format: organism-based; conditions: in vivo
[37] = system: Staphylococcus aureus; assay: Antimicrobial activity against Staphylococcus aureus 29213 assessed as effect on planktonic growth at PC25 after 2 to 24 hrs; format: organism-based; conditions: in vivo
[38] = system: Staphylococcus aureus; assay: Induction of biofilm formation in Staphylococcus aureus 29213 at 50 uM after 24 hrs by crystal violet staining-based assay relative to control; format: functional; how it was run: as §1
[39] = system: Staphylococcus aureus; assay: Antimicrobial activity against Staphylococcus aureus 29213 assessed as effect on planktonic growth at 50 uM after 2 to 24 hrs; format: organism-based; how it was run: as §2

| SMILES | Activity [7] | Activity [8] | Activity [9] | Activity [10] | Activity [11] | Activity [12] | Activity [13] | Activity [14] | Activity [15] | Activity [16] | Activity [17] | Activity [18] | Activity [19] | Activity [20] | Activity [22] [%] | inhibition at 150 µM [23] [%] | IC50 [24] [µM] | Activity [26] | Activity [27] [µM] | Activity [28] [µM] | other results |
| --- | --- | --- | --- | --- | --- | --- | --- | --- | --- | --- | --- | --- | --- | --- | --- | --- | --- | --- | --- | --- | --- |
| O=C(Cn1cc(Cc2csc3ccccc23)nn1)Nc1ccccc1 | Non-toxic | Non-toxic | Non-toxic | Non-toxic | Non-toxic | Non-toxic | Non-toxic | Non-toxic | Non-toxic | Non-toxic | Non-toxic | Non-toxic | Non-toxic | Non-toxic | <50 | 20 | 215 | Non-toxic | – | – | Activity [1]: Non-toxic; Activity [2]: Non-toxic; Activity [3]: Non-toxic; Activity [4]: Non-toxic; Activity [5]: Non-toxic; Activity [6]: Non-toxic; Activity [21]: <50%; Activity [25]: Non-toxic |
| CCCCCc1ccc(C(=O)NCCn2cc(Cc3c[nH]c4ccccc34)nn2)cc1 | Non-toxic | Non-toxic | Non-toxic | Non-toxic | Non-toxic | Non-toxic | Non-toxic | Non-toxic | Non-toxic | Non-toxic | Non-toxic | Non-toxic | Non-toxic | Non-toxic | >50 | < 5 | 44.4 | Non-toxic | 74.8 | 48.3 | inhibition at 150 µM [29]: < 5%; Activity [30]: 111.6 µM |
| CCCCCCCc1ccc(C(=O)NCCn2cc(Cc3c[nH]c4ccccc34)nn2)cc1 | Non-toxic | Non-toxic | Non-toxic | Non-toxic | Non-toxic | Non-toxic | Non-toxic | Non-toxic | Non-toxic | Non-toxic | Non-toxic | Non-toxic | Non-toxic | Non-toxic | >50 | < 5 | 175 | Non-toxic | 80.7 | 50.5 | inhibition at 150 µM [29]: 30%; Activity [30]: 119.7 µM |
| CCCCCc1ccc(C(=O)NCCn2cc(Cc3csc4ccccc34)nn2)cc1 | Non-toxic | Non-toxic | Non-toxic | Non-toxic | Non-toxic | Non-toxic | Non-toxic | Non-toxic | Non-toxic | Non-toxic | Non-toxic | Non-toxic | Non-toxic | Non-toxic | >50 | < 5 | – | Non-toxic | 99.8 | 26.7 | inhibition at 150 µM [31]: < 5%; inhibition at 150 µM [29]: < 5%; Activity [30]: 151.9 µM |
| CCCCCCCc1ccc(C(=O)NCCn2cc(Cc3csc4ccccc34)nn2)cc1 | Non-toxic | Non-toxic | Non-toxic | Non-toxic | Non-toxic | Non-toxic | Non-toxic | Non-toxic | Non-toxic | Non-toxic | Non-toxic | Non-toxic | Non-toxic | Non-toxic | >50 | < 5 | 83 | Non-toxic | 56.3 | 22.2 | Activity [1]: Non-toxic; Activity [2]: Non-toxic; Activity [3]: Non-toxic; Activity [4]: Non-toxic; Activity [5]: Non-toxic; Activity [6]: Non-toxic; Activity [21]: <50%; Activity [25]: Non-toxic; Activity [30]: 93.8 µM |
| O=C(NCCn1cc(Cc2c(Br)[nH]c3ccccc23)nn1)c1ccccc1F | Non-toxic | Non-toxic | Non-toxic | Non-toxic | Non-toxic | Non-toxic | Non-toxic | Non-toxic | Non-toxic | Non-toxic | Non-toxic | Non-toxic | Non-toxic | Non-toxic | <50 | 20 | – | Non-toxic | – | – | Activity [32]: Non-toxic; Activity [33]: Non-toxic; Activity [34]: Non-toxic; Activity [35]: Non-toxic; Activity [36]: Non-toxic; Activity [37]: Non-toxic; Activity [1]: Non-toxic; Activity [2]: Non-toxic; Activity [3]: Non-toxic; Activity [4]: Non-toxic; Activity [5]: Non-toxic; Activity [6]: Non-toxic; Activity [38]: <50%; Activity [21]: <50%; Activity [39]: Non-toxic; Activity [25]: Non-toxic |
